Reference: publication PMC4327942 (Chemistry & biology, 2010)
One block for each molecule: values may come before it.

Columns and labels:
[1] = test system: HIF ODD-luciferase reporter; experiment: HTS of SH-SY5Y ODD-luc reporter cells, 384-well, 10 μM compound, 3 hr; assay type: cell-based, human; conditions: for activation at 10 µM: Homo sapiens, SH-SY5Y, 3 h, read-out: reporter activation (%)
[2] = test system: HIF ODD-luciferase reporter; experiment: ODD-luc reporter activation, concentration titration in 96-well plates; assay type: cell-based, human; conditions: SH-SY5Y; for IC50: Homo sapiens, read-out: IC50 (reporter activation); for “Lag,” (concentration lag of reporter titration curve): ODD-luc reporter
[3] = Iron binding by displacement of calcein from its complex with iron; assay type: physicochemical; conditions: for ka, association rate constant for iron binding: calcein-iron complex 1 μM:1 μM, oxyquinoline 5-20 μM; for Kd: read-out: KFe, apparent iron binding constant, calcein displacement, 5 mM Tris-HCl buffer (pH 7.5)
cortical neurons = experiment: Neuroprotection in HCA; assay type: cell-based, rat; conditions: HCA model
In short: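 Forebrain neurons from E17 Sprague-Dawley rat embryos were plated at 10^6 cells/ml in 96-well plates. After 16 hr they were rinsed with warm PBS and moved to MEM containing 5 mM HCA plus test compound (0.25-2 μM). Incubation ran 24 hr or longer, until HCA-only controls reached 90% death. Viability was read by MTT.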

[4] = 10 μM, 3 hr, SH-SY5Y-ODD-luc cells

Compound: Oc1cccc2cccnc12 [Oxyquinoline, 8-hydroxyquinoline]
reporter activation (fold) [1, 4]: 4-5 fold | activation at 10 µM [1]: 35 to 45% | IC50 [2]: 10 ± 1 µM | “Lag,” (concentration lag of reporter titration curve) [2]: 4 ± 0.5 µM | ka, association rate constant for iron binding [3]: 110 ± 20 M⁻¹ s⁻¹ | Kd [3]: 0.2 ± 0.05 µM | times less potent as neuroprotectants (versus compounds 7 and 8) (cortical neurons): 20-40 times

Compound: O=C(C=C(O)c1ccccc1)c1ccccc1O [2′β-dihydroxychalcone]
reporter activation (fold) [1, 4]: 7.5 fold | reporter activation (%) ([1]; 10 μM, 3 hr, SH-SY5Y-ODD-luc cells, ciclopirox = 100%, DMSO = 0%): 71%

Compound: O=C1/C(=N\Nc2nccs2)C(c2ccccc2)=NN1c1ccccc1 [I, (Z)-1,3-diphenyl-4-(thiazol-2-yl-hydrazono)-1H-pyrazol-5(4H)-one]
activation at 10 µM [1]: 86%

Compound: S=C(Nc1ccccc1)Nc1nccs1 [III, 1-phenyl-3-(1,3-thiazol-2-yl)thiourea]
reporter activation (fold) [1, 4]: 5 fold | activation at 10 µM [1]: 41%

Compound: O=C1/C(=N\Nc2nc3ccccc3s2)C(c2ccccc2)=NN1c1ccccc1 [(Z)-4-(benzo[d]thiazol-2-yl-hydrazono)-1,3-diphenyl-1H-pyrazol-5(4H)-one]
activation at 10 µM [1]: 70%

IC50 [2]: 4.5 ± 0.5 µM | Kd [3]: 0.08 ± 0.02 µM
Compound: Cc1cc(C2CCCCC2)n(O)c(=O)c1 [Ciclopirox, ciclopirox]
increase of background signal for the wild-type ODD-luc reporter (PYIP line) ([1]; 10 μM, 3 hr incubation): 10 fold | reporter signal as % of the threshold value (control line AYIA) ([1]; 10 μM, 3 hr incubation, PYIP line): ~50% | “Lag,” (concentration lag of reporter titration curve) [2]: 2 ± 0.5 µM | ka, association rate constant for iron binding [3]: 300 ± 50 M⁻¹ s⁻¹

Compound: N[C@@H](Cc1ccc(O)c(O)c1)C(=O)O [L-Dopa]
reporter activation (fold) [1, 4]: 3 fold | activation at 10 µM [1]: 21%

iron chelation properties in solution (in words) [3]: no iron chelation properties in solution
Compound: NNc1nc(-c2ccccc2)cc(-c2ccccc2)n1 [II, 2-hydrazinyl-4,6-diphenylpyrimidine]
reporter activation (fold) [1, 4]: 6.7 fold | activation at 10 µM [1]: 64%
